# In ChEMBL document CHEMBL5143735, “Design, Synthesis, and Characterization of [18F]mG2P026 as a High-Contrast PET Imaging Ligand for Metabotropic Glutamate Receptor 2” (J Med Chem, 2022):
# What was measured:
# [1] = target: Metabotropic glutamate receptor 5 (Homo sapiens, UniProt P41594); assay: Agonist activity at mGlu5 receptor (unknown origin) expressed in human Flp-In-T-REx-293 cells by Ca2+ mobilization assay
# [2] = target: Metabotropic glutamate receptor 1 (Homo sapiens, UniProt Q13255); assay: Agonist activity at mGlu1 receptor (unknown origin) expressed in human Flp-In-T-REx-293 cells by Ca2+ mobilization assay
# Metabotropic glutamate receptor 1, sequence (Q13255 whole entry): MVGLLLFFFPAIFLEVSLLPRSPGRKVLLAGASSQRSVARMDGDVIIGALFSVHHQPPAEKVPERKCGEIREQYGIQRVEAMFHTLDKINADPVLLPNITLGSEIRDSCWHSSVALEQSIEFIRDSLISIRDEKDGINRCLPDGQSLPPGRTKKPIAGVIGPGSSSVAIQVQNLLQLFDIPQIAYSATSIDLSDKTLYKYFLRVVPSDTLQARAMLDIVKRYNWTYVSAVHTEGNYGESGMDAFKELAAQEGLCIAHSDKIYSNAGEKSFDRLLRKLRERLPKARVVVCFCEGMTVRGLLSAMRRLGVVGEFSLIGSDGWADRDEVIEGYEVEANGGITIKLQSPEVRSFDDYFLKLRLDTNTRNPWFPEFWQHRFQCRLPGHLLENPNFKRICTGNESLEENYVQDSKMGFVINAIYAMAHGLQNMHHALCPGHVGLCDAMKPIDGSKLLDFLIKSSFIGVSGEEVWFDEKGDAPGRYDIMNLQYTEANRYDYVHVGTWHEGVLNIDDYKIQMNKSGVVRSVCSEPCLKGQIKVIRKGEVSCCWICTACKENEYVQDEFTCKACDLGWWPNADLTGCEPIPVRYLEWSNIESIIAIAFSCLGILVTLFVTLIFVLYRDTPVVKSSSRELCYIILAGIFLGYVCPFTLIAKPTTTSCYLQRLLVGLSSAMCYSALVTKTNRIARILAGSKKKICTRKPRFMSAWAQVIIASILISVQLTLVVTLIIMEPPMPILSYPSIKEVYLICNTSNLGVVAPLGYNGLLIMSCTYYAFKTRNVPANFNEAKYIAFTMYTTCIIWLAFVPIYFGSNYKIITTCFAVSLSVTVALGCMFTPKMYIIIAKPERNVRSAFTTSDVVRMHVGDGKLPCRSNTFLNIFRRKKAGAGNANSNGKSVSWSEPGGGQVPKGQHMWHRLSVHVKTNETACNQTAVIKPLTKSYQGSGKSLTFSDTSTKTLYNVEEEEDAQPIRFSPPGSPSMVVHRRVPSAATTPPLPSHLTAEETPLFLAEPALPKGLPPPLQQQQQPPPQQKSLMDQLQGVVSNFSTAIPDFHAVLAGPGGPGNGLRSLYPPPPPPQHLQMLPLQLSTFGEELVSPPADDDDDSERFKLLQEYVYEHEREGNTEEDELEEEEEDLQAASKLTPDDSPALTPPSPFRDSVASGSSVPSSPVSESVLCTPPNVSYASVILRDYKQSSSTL
# [3] = target: Metabotropic glutamate receptor 8 (Homo sapiens, UniProt O00222); assay: Agonist activity at mGlu8 receptor (unknown origin) expressed in human Flp-In-T-REx-293 cells by luciferase based GloSensor cAMP Assay; type: functional, cell-based, HEK293
# Metabotropic glutamate receptor 8, sequence (O00222 whole entry): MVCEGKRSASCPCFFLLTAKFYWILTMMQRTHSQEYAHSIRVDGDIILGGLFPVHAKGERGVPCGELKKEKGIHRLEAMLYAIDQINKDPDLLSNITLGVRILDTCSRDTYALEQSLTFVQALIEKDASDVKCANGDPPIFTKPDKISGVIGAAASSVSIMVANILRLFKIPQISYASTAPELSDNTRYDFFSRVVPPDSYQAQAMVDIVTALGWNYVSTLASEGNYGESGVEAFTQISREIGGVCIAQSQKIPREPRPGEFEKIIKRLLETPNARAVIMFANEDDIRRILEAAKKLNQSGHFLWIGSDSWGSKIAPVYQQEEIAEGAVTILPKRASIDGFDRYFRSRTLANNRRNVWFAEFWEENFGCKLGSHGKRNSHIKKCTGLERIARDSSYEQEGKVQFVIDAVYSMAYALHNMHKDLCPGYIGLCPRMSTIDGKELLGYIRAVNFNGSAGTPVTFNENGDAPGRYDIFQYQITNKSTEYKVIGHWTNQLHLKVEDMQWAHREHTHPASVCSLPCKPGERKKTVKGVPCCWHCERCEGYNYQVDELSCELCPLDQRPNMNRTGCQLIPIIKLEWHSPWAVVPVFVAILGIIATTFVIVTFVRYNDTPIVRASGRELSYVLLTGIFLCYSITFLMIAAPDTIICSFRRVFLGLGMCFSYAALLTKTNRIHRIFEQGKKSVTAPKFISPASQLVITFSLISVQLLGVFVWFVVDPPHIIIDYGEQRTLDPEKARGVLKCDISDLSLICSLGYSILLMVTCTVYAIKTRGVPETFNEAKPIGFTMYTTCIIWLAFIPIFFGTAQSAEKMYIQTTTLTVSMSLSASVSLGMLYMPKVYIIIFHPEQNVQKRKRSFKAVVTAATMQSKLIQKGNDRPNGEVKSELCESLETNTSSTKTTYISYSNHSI
# Method in brief: (§1)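 Tetracycline-inducible Flp-In T-REx-293 cells stably carrying mGluR4, mGluR6 or mGluR8, grown in DMEM with 10% FBS, hygromycin B and blasticidin at 37 °C, 5% CO2. Gi/o-coupled receptor activation read as intracellular cAMP change by split-luciferase GloSensor biosensor. EC50 from four-parameter logistic fit of concentration–response curves; each assay run at least three times.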
# [4] = target: Metabotropic glutamate receptor 6 (Homo sapiens, UniProt O15303); assay: Agonist activity at mGlu6 receptor (unknown origin) expressed in human Flp-In-T-REx-293 cells by luciferase based GloSensor cAMP Assay; type: functional, cell-based, HEK293
# Metabotropic glutamate receptor 6, sequence (O15303 whole entry): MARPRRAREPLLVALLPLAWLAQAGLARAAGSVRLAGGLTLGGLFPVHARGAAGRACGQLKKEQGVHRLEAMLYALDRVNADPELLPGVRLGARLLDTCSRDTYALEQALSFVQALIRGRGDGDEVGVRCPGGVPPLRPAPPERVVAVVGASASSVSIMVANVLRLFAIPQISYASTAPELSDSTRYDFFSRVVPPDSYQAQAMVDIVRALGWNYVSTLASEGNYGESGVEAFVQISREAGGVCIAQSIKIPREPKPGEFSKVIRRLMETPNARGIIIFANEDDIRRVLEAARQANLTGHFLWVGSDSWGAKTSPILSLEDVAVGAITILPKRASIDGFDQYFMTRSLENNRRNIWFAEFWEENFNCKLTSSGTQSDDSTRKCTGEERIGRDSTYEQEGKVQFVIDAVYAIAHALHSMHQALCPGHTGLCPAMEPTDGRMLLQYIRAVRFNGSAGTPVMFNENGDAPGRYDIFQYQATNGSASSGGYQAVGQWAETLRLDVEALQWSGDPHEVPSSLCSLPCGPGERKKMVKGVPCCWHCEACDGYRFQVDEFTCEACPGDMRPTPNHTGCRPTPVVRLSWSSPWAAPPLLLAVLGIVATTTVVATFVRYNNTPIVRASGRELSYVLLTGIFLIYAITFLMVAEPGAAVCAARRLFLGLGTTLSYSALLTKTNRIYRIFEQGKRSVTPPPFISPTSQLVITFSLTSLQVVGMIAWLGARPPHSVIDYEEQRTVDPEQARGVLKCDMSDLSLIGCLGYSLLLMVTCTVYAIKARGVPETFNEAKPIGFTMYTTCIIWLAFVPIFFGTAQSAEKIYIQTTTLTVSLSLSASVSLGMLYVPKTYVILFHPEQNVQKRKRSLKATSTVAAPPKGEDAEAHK
# Method in brief: as §1
# [5] = target: Metabotropic glutamate receptor 4 (Homo sapiens, UniProt Q14833); assay: Agonist activity at mGlu4 receptor (unknown origin) expressed in human Flp-In-T-REx-293 cells by luciferase based GloSensor cAMP Assay; type: functional, cell-based, HEK293
# Metabotropic glutamate receptor 4, sequence (Q14833 whole entry): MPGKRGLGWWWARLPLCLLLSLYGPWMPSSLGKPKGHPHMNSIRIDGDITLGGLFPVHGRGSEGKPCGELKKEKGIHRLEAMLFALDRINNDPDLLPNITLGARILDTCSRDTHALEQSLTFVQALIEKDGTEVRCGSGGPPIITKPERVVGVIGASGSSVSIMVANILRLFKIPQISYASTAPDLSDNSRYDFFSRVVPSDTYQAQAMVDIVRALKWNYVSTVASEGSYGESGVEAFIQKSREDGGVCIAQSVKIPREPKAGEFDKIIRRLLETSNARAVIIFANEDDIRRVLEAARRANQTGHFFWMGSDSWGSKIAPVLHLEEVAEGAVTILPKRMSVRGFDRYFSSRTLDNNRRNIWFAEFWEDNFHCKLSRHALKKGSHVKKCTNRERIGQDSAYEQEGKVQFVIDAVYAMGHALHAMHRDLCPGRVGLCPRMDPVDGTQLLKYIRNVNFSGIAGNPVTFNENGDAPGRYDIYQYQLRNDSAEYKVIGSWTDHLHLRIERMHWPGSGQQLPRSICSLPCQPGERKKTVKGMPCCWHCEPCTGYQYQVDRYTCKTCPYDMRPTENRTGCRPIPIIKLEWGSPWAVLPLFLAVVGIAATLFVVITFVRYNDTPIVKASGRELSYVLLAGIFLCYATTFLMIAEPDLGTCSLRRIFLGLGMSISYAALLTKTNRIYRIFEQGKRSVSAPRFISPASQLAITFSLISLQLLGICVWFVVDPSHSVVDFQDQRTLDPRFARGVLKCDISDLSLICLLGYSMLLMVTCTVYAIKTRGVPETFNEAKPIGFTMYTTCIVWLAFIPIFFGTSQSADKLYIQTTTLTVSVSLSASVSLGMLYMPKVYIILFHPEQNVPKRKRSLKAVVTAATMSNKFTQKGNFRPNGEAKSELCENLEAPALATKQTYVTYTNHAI
# Method in brief: as §1
# in vivo [6] = conditions: cynomolgus monkey, whole blood and plasma
# in vivo [7] = conditions: cynomolgus monkey, plasma
# [8] = Unbound fraction in cynomolgus monkey plasma measured upto 140 mins by ultracentrifugation
# Metabotropic glutamate receptor 5, sequence (P41594 whole entry): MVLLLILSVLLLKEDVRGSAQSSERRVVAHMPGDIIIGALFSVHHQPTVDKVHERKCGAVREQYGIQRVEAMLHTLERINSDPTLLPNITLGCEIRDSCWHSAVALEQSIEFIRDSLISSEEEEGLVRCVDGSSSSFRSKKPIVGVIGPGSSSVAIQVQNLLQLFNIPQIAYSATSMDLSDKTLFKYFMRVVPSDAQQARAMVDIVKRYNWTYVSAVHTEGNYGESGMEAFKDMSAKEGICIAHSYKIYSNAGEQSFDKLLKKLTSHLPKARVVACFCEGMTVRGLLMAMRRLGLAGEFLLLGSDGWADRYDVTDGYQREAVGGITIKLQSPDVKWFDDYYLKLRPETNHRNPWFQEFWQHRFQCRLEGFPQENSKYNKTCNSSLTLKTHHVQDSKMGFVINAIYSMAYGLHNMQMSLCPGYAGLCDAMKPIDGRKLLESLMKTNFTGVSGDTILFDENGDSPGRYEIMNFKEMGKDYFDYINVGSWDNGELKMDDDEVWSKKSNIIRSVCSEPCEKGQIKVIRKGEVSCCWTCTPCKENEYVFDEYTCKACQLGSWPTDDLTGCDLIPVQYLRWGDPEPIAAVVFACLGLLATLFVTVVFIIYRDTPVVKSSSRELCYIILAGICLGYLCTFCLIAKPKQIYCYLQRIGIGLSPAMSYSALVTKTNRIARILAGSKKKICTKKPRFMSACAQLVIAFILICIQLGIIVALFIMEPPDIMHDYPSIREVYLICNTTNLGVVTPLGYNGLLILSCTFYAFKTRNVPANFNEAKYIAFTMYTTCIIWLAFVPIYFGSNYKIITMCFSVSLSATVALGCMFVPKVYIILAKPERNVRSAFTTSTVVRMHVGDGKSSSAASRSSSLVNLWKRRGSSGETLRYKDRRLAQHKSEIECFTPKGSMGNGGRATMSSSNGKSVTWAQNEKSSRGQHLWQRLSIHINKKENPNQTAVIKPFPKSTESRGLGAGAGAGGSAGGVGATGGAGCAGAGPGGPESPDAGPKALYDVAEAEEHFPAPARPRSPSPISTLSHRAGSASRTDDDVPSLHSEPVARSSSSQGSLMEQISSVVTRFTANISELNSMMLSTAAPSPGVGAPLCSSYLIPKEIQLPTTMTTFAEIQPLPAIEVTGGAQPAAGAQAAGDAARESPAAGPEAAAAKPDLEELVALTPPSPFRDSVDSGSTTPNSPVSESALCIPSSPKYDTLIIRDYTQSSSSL
Structure (SMILES),EC50 [1],EC50 [2],EC50 [3],EC50 [4],EC50 [5],blood plasma ratio at 11 min (in vivo [6]),remaining at 1.5 h (in vivo [7]),fraction unbound at 2.333 h [8]
Fc1ccc(N2CCN(Cc3cc(C(F)(F)F)cn4c(CC5CC5)nnc34)CC2)c(F)c1,> 10 µM,> 10 µM,> 10 µM,> 10 µM,> 10 µM,,,
O=C(c1cnc2c(cnn2CC2CC2)c1C(F)(F)F)N1CCN(c2ccc(F)cc2F)CC1,> 1 µM,> 1 µM,> 1 µM,> 1 µM,> 1 µM,,,
Fc1ccccc1N1CCN(Cc2ccn3c(CC4CC4)nnc3c2C(F)(F)F)CC1,> 10 µM,> 10 µM,> 10 µM,> 10 µM,> 10 µM,,,
Fc1ccc(N2CCN(Cc3ccn4c(CC5CC5)nnc4c3C(F)(F)F)CC2)c(Cl)c1,> 10 µM,> 10 µM,> 10 µM,> 10 µM,> 10 µM,,,
Fc1cc(Cl)ccc1N1CCN(Cc2ccn3c(CC4CC4)nnc3c2C(F)(F)F)CC1,> 10 µM,> 10 µM,> 10 µM,> 10 µM,> 10 µM,,,
FC(F)(F)c1c(CN2CCC(c3ccc([18F])cc3Cl)CC2)ccn2c(CC3CC3)nnc12,,,,,,1.12,49.3%,0.12
